Bioassay records as filed in PubChem.
mABHD4 FP = ABHD4 inhibitors, primary screen, biochemical, fluorescence polarization, mouse; inhibition, % at 8.92 µM; purified mABHD4, FP-Rh probe fluorescence polarization; (Lyso)-N-acylphosphatidylethanolamine lipase (Mus musculus), Q8VD66; hit rate 0.54% among 370,000;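 active means inhibition exceeding the mean over every tested compound plus 3 SD, cut at about 30% in these data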;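 further: 0% = plate median of compound wells and 100% = S159A mutant with DMSO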
Target sequence (Q8VD66 whole entry, looked up): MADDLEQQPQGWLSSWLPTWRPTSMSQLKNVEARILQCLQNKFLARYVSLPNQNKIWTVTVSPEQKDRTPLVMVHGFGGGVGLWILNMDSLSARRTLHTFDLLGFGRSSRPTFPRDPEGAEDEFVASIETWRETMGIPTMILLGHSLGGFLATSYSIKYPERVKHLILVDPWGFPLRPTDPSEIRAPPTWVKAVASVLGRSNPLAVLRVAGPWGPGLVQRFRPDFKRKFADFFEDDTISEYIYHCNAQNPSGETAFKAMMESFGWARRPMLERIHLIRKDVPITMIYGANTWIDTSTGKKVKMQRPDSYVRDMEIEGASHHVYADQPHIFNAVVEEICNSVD
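Assay system: wild-type mouse ABHD4 protein; compound: single nominal dose of 8.92 µM, 0.89% DMSO final; schedule: 45 min + 60 min at 25 °C; measured by: FP readout, ex 525 nm / em 598 nm; evaluation: % inhibition of FP-Rh probe binding versus controls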
Tn7 DDE FP = inhibitors of Tn7 peptide binding to fibrin DD(E), primary screen, biochemical, fluorescence polarization, human fibrin, Tn7 probe; Fibrinogen beta chain (Homo sapiens), P02675; FP displacement of FITC-Tn7 peptide from fibrin DD(E); 0% = median of compound wells per plate; inhibition, % at 8.3 µM; hit rate 0.13% among 370,000;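 active means inhibition above the mean of compounds falling within the control limits plus 3 SD of them, cut at about 14% in these data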;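 further: 0% = plate median of compound wells and 100% = 10 µM Aha-Tn7 peptide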
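Also added: labelled Tn7 tracer, 0.1 µM; Assay system: human fibrin DD(E) protein; Amount: 2 µM fibrin DD(E); Schedule: 10 min compound pre-incubation, 3 h probe incubation at room temperature; Repeats: one replicate per compound; Read-out basis: percent inhibition; Measured by: fluorescence polarization of the labelled Tn7 tracer.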
SIAE inh = human SIAE inhibitors, primary screen, biochemical, fluorescence polarization, FP-Rh probe, 1536-well HTS | hit rate 0.69% among 370,000 | SIAE FP-Rh probe binding | AID 1053197, 2014 | Sialate O-acetylesterase (Homo sapiens), Q9HAT2 | inhibition, % at 9.66 µM;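 active means inhibition above a cutoff: mean of compounds within the control limits plus 3 SD of those, cut at about 17% in these data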;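 further: 0% = plate median of compound wells and 100% = probe without SIAE protein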
DDE Tn6 FP inh = inhibitors of Tn6 peptide binding to fibrin DD(E), primary screen, biochemical, fluorescence polarization, human fibrin, Tn6 probe | inhibition, % at 8.3 µM | Fibrinogen beta chain (Homo sapiens), P02675 | hit rate 0.21% among 370,000 | Fibrin DD(E) TRITC-Tn6 fluorescence polarization displacement;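 active means inhibition above a per-campaign cutoff: mean of compounds within control limits plus 3 SD, cut at about 15% in these data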;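 further: 0% = median of all compound wells on the plate and 100% = blocking peptide control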
TCR CD3 inh = inhibitors of human TCR-CD3 interaction, primary screen, biochemical, fluorescence, TAMRA-labeled TCR probe. inhibition, % at 9.4 µM. hit rate 0.37% among 360,000. AID 651800, 2012;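 further: recombinant mutant TCR 2C K166C tagged with TAMRA read by polarization; 0% = receptor in buffer alone and 100% = receptor with positive control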
HTRA1 inhibitor = HTRA1 serine protease inhibitors, primary screen, biochemical, fluorescence polarization, HTS; Q92743; recombinant HTRA1, FP-rhodamine activity-based probe; inhibition, % at 5.96 µM; hit rate 0.5% among 340,000; AID 504803, 2011; in the data active means inhibition above about 36%;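 further: 0% = enzyme with DMSO and 100% = wells lacking enzyme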
HTRA1 inh conf = HTRA1 protease inhibitors, retest, confirmation, biochemical, fluorescence polarization | shares compounds with HTRA1 inhibitor | recombinant HTRA1, FP-rhodamine activity-based probe | inhibition, % at 5.96 µM | hit rate 66% among 1,600;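 active means mean inhibition over three repeats above a set limit taken from the earlier primary screen, cut at about 37% in these data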;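 further: 0% = HTRA1 with DMSO and 100% = wells lacking HTRA1; inhibitors block probe binding so polarization drops and inhibition rises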
BSA probe FL = compounds interfering with TAMRA-BSA probe, counter-screen for TCR-CD3 interaction inhibitor project, biochemical, fluorescence, TAMRA-labeled BSA. shares compounds with TCR CD3 inh. TAMRA-labeled BSA probe fluorescence counterscreen. inhibition, % at 9.4 µM. hit rate 10% among 1,200; in the data active means inhibition above about 23%;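 further: 0% = buffer low control and 100% = reference high control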
TCR-CD3 conf = TCR-CD3 interaction inhibitors, retest, confirmation, biochemical, fluorescence, TAMRA-labeled TCR probe | shares compounds with TCR CD3 inh | TAMRA-labeled TCR probe fluorescence binding assay | inhibition, % at 9.4 µM | hit rate 48% among 1,200 | AID 652036, 2013
mABHD4 conf = ABHD4 inhibitors, retest, confirmation, biochemical, fluorescence polarization, mouse. shares compounds with mABHD4 FP. hit rate 55% among 1,800. purified mABHD4, FP-Rh probe fluorescence polarization. inhibition, % at 8.92 µM;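 active means mean inhibition across replicates above the hit cutoff set in the primary screen, cut at about 30% in these data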;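 further: 0% = wild-type ABHD4 with DMSO and 100% = catalytically dead S159A mutant with DMSO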
SIAE inh conf = human SIAE inhibitors, retest, confirmation, biochemical, fluorescence polarization, FP-Rh probe, triplicate. shares compounds with SIAE inh. SIAE FP-Rh activity-based probe. hit rate 13% among 2,300. inhibition, % at 9.66 µM;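 active means mean inhibition of the replicates above the hit cutoff set in the primary screen, cut at about 17% in these data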;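 further: 0% = SIAE with DMSO and probe and 100% = probe without SIAE; inhibitors lower polarization as more probe stays unbound to SIAE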
* hit, by the source's call; · = no result shown. Only some compounds are listed: those with a hit (about 1.8% of all), similar ones and a draw of the others. Unless noted, no stated cut-off is given here; in the data, active means inhibition above about 19%; inactive means the rest.

SMILES	mABHD4 FP	Tn7 DDE FP	SIAE inh	DDE Tn6 FP inh	TCR CD3 inh	HTRA1 inhibitor	HTRA1 inh conf	BSA probe FL	TCR-CD3 conf	mABHD4 conf	SIAE inh conf
COc1cc(/C=N/Nc2ccc(S(N)(=O)=O)cc2[N+](=O)[O-])cc(OC)c1O	15.5	6.2	-4.1	-11.1	-1.4	31.7	·	·	·	·	·
c1cc2c3c(cccc3c1)NC1(CCC3(CC1)Nc1cccc4cccc(c14)N3)N2	17.0	-2.0	38.3*	0.6	0.3	55.7*	55.1*	·	·	·	2.7
O=C(O)/C=C\C(=O)Nc1ccc(N2CCN(c3ccc(F)cc3)CC2)cc1	43.7*	-3.2	32.9*	7.9	27.9*	42.9*	14.4	4.7	2.8	9.8	3.0
COC(=O)[C@]12C[C@H](CC(=O)N3CCN(C(=O)c4ccco4)CC3)C(=O)N(CCc3ccc(OC)c(OC)c3)C1=C[C@H](C(C)(C)C)O[C@@H]2C	3.4	0.8	-3.3	4.8	·	·	·	·	·	·	·
COc1cc(O)c2c(c1)OC(c1ccc(O)cc1)CC2=O (configuration not stated)	-6.6	-8.0	1.6	2.8	7.7	-10.1	·	·	·	·	·
CC(C)(C)N/N=C/c1cc(Cl)cc([N+](=O)[O-])c1O	23.8	10.5	7.7	-1.0	1.4	19.5	·	·	·	·	·
CC1=CC(C)(C)N2C(=O)C(=Nc3ccc(O)cc3)c3cccc1c32	59.7*	-5.8	21.6*	5.8	42.4*	53.2*	9.7	4.8	1.2	28.0	6.7
COC(=O)C1CN(Cc2cn(CCC3OCCO3)nn2)CCS(=O)(=O)N1Cc1ccc(Cl)cc1 (configuration not stated)	5.4	-7.4	-2.3	4.0	·	·	·	·	·	·	·
Cc1ccc(-c2noc(CCCC(=O)N3CCOCC3)n2)cc1	5.4	-1.8	-1.7	-0.5	6.4	-5.1	·	·	·	·	·
CC(=O)NC(c1ccc(Cl)cc1Cl)c1ccc2cccnc2c1O (configuration not stated)	16.2	-4.1	19.6*	-7.3	-10.1	72.9*	67.0*	·	·	·	15.7
CNc1ccccc(-c2ccc3ccccc3n2)c1=O	36.1*	4.2	20.6*	0.1	9.2	38.5*	4.4	·	·	14.0	2.1
O=C(O)/C=C\C(=O)Nc1ccc(N2CCN(c3ccc(Cl)cc3)CC2)cc1	33.1*	-8.2	27.6*	0.8	21.2*	43.7*	7.3	11.3	7.9	10.1	2.2
CC[C@@H](CCCc1ccc(F)cc1)CN(Cc1ccc(OC)cc1)S(=O)(=O)c1ccc(C)cc1	0.9	-4.6	-5.2	-0.7	·	·	·	·	·	·	·
CC(COc1cc(F)cc(F)c1)CN1CCC(C(O)(c2ccccc2)c2ccccc2)CC1 (configuration not stated)	-1.6	-1.3	-9.4	7.2	·	·	·	·	·	·	·
